27 molecules from ChEMBL document CHEMBL3044889, “Synthesis and quantitative structure-activity relationship (QSAR) study of novel 4-acyloxypodophyllotoxin derivatives modified in the A and C rings as insecticidal agents” (2013) can be followed below.

SMILES strings stand for the structures.

What all share (format): functional
Experiment [1] has as its system Mythimna separata. Description: Insecticidal activity against pre-third-instar larvae of Mythimna separata (Oriental armyworm) assessed as corrected mortality rate at 1 mg/ml measured after 35 days by the leaf-dipping method. As to conditions: 840 h. A digest of the protocol:
(§1)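 Test solutions 1 mg/mL in acetone; fresh wheat leaves dipped 3 s, air-dried indoors; acetone-only leaves as blank control. Ten larvae per dish fed treated leaves, topped up if consumed; untreated fresh leaves from 48 h until adult emergence. Held at 25 ± 2 °C, RH 65-80%, 12 h/12 h light/dark. Corrected mortality = (T − C) × 100/(1 − C).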

Experiment [2] concerns Mythimna separata. Kind of experiment: Insecticidal activity against pre-third-instar larvae of Mythimna separata (Oriental armyworm) assessed as corrected mortality rate at 1 mg/ml measured after 20 days by the leaf-dipping method. The note with it: 480 h. The essentials:
as §1

In experiment [3] the test system is Mythimna separata. Description: Insecticidal activity against pre-third-instar larvae of Mythimna separata (Oriental armyworm) assessed as corrected mortality rate at 1 mg/ml measured after 10 days by the leaf-dipping method. As to conditions: 240 h. A digest of the protocol:
as §1

On to `COc1cc2c(cc1OC)[C@H](O)[C@H]1COC(=O)[C@@H]1[C@@H]2c1cc(OC)c(OC)c(OC)c1` [6,7-O,O-DEMETHYLENE-6,7-O,O-DIMETHYLPODOPHYLLOTOXIN], for which the mortality (commonly the share of the test organisms that died) at 1000 µg/mL came out at 36.7% in experiment [1], 23.3% in experiment [2] and 0% in experiment [3].

Turning to `COc1cc2c(cc1OC)[C@H](OC(=O)c1ccccc1)[C@H]1COC(=O)[C@@H]1[C@@H]2c1cc(OC)c(OC)c(OC)c1`, the figures for the mortality at 1000 µg/mL in experiment [1], in experiment [2] and in experiment [3] were 36.7%, 26.7% and 10%, respectively.

For the molecule `COc1cc2c(cc1OC)[C@H](OC(=O)c1cccc([N+](=O)[O-])c1)[C@H]1COC(=O)[C@@H]1[C@@H]2c1cc(OC)c(OC)c(OC)c1`, the mortality at 1000 µg/mL in experiment [1] is 36.7%; in experiment [2], 16.7%; in experiment [3] it was 3.3%.

On to `CCCC(=O)O[C@@H]1c2cc(OC)c(OC)cc2[C@@H](c2cc(OC)c(OC)c(OC)c2)[C@H]2C(=O)OC[C@@H]21`, for which the mortality at 1000 µg/mL amounted to 36.7% in experiment [1], 10% in experiment [2] and 3.3% in experiment [3].

With `COc1cc2c(cc1OC)[C@H](OC(=O)c1cccc(Cl)c1)[C@H]1COC(=O)[C@@H]1[C@@H]2c1cc(OC)c(OC)c(OC)c1`, the values for the mortality at 1000 µg/mL in experiment [1], in experiment [2] and in experiment [3] were 50%, 23.3% and 3.3%, respectively.

In the case of `COc1cc2c(cc1OC)[C@H](OC(=O)Cc1cccc3ccccc13)[C@H]1COC(=O)[C@@H]1[C@@H]2c1cc(OC)c(OC)c(OC)c1`, the mortality at 1000 µg/mL in experiment [1] stood at 60%; in experiment [2] it was 26.7%; in experiment [3], 10%.

Take `COc1cc([C@@H]2c3cc(O)c(O)cc3[C@H](O)[C@H]3COC(=O)[C@H]23)cc(OC)c1OC` [6,7-O,O-DEMETHYLENEPODOPHYLLOTOXIN]: the values for the mortality at 1000 µg/mL in experiment [1], in experiment [2] and in experiment [3] were 23.3%, 6.7% and 0%, respectively.

Take `COc1cc2c(cc1OC)[C@H](OC(=O)Cc1ccccc1)[C@H]1COC(=O)[C@@H]1[C@@H]2c1cc(OC)c(OC)c(OC)c1`: the figures for the mortality at 1000 µg/mL in experiment [1], in experiment [2] and in experiment [3] were 26.7%, 13.3% and 3.3%, respectively.

As to `COc1cc([C@@H]2c3cc(OCc4ccccc4)c(OCc4ccccc4)cc3[C@H](O)[C@H]3COC(=O)[C@H]23)cc(OC)c1OC` [6,7-O,O-DEMETHYLENE-6,7-O,O-DIBENZYLPODOPHYLLOTOXIN], the mortality at 1000 µg/mL in experiment [1] worked out at 33.3%; in experiment [2] it was 33.3%; in experiment [3], 10%.

On to `CCCCCC(=O)O[C@@H]1c2cc(OC)c(OC)cc2[C@@H](c2cc(OC)c(OC)c(OC)c2)[C@H]2C(=O)OC[C@@H]21`, for which the values for the mortality at 1000 µg/mL in experiment [1], in experiment [2] and in experiment [3] were 43.3%, 26.7% and 23.3%, respectively.

As for `COc1cc2c(cc1OC)[C@H](OC(=O)c1ccc([N+](=O)[O-])cc1)[C@H]1COC(=O)[C@@H]1[C@@H]2c1cc(OC)c(OC)c(OC)c1`, the mortality at 1000 µg/mL in experiment [1] stood at 46.7%; in experiment [2], 13.3%; in experiment [3] it was 3.3%.

Consider `COc1cc([C@@H]2c3cc(OCc4ccccc4)c(OCc4ccccc4)cc3[C@@H](OC(=O)Cc3ccccc3)[C@H]3COC(=O)[C@H]23)cc(OC)c1OC`, for which the figures for the mortality at 1000 µg/mL in experiment [1], in experiment [2] and in experiment [3] were 40%, 16.7% and 3.3%, respectively.

`COc1cc([C@@H]2c3cc4c(cc3[C@H](O)[C@H]3COC(=O)[C@H]23)OCO4)cc(OC)c1OC` [PODOFILOX]: the mortality at 1000 µg/mL was 40% in experiment [1], 23.3% in experiment [2] and 13.3% in experiment [3].

For `COc1cc2c(cc1OC)[C@H](OC(C)=O)[C@H]1COC(=O)[C@@H]1[C@@H]2c1cc(OC)c(OC)c(OC)c1`, the mortality at 1000 µg/mL is 36.7% in experiment [1], 23.3% in experiment [2] and 10% in experiment [3].

As to `COc1cc([C@@H]2c3cc(OCc4ccccc4)c(OCc4ccccc4)cc3[C@@H](OC(=O)c3cccc([N+](=O)[O-])c3)[C@H]3COC(=O)[C@H]23)cc(OC)c1OC`, the mortality at 1000 µg/mL in experiment [1] worked out at 33.3%; in experiment [2], 6.7%; in experiment [3], 3.3%.

`CCCC(=O)O[C@H]1c2cc(OC)c(OC)cc2[C@@H](c2cc(OC)c(OC)c(OC)c2)[C@H]2C(=O)OC[C@@H]21`: the results for the mortality at 1000 µg/mL in experiment [1], in experiment [2] and in experiment [3] were 33.3%, 20% and 6.7%, respectively.

For the molecule `COc1cc2c(cc1OC)[C@@H](O)[C@H]1COC(=O)[C@@H]1[C@@H]2c1cc(OC)c(OC)c(OC)c1` [6,7-O,O-DEMETHYLENE-6,7-O,O-DIMETHYLEPIPODOPHYLLOTOXIN], the mortality at 1000 µg/mL in experiment [1] is 40%; in experiment [2], 23.3%; in experiment [3], 16.7%.

With `COc1cc([C@@H]2c3cc(OCc4ccccc4)c(OCc4ccccc4)cc3[C@@H](OC(=O)Cc3cccc4ccccc34)[C@H]3COC(=O)[C@H]23)cc(OC)c1OC`, the mortality at 1000 µg/mL was 33.3% in experiment [1], 26.7% in experiment [2] and 3.3% in experiment [3].

With `CCCCCC(=O)O[C@@H]1c2cc(OCc3ccccc3)c(OCc3ccccc3)cc2[C@@H](c2cc(OC)c(OC)c(OC)c2)[C@H]2C(=O)OC[C@@H]21`, the mortality at 1000 µg/mL came to 33.3% in experiment [1], 13.3% in experiment [2] and 10% in experiment [3].

Regarding `COc1cc2c(cc1OC)[C@H](OC(=O)c1ccc(C)cc1)[C@H]1COC(=O)[C@@H]1[C@@H]2c1cc(OC)c(OC)c(OC)c1`, the values for the mortality at 1000 µg/mL in experiment [1], in experiment [2] and in experiment [3] were 33.3%, 16.7% and 6.7%, respectively.

Consider `COc1cc2c(cc1OC)[C@@H](OC(=O)Cc1cccc3ccccc13)[C@H]1COC(=O)[C@@H]1[C@@H]2c1cc(OC)c(OC)c(OC)c1`, for which the mortality at 1000 µg/mL in experiment [1] is 50%; in experiment [2] it was 20%; in experiment [3], 13.3%.

For the molecule `COc1cc2c(cc1OC)[C@@H](OC(=O)Cc1ccccc1)[C@H]1COC(=O)[C@@H]1[C@@H]2c1cc(OC)c(OC)c(OC)c1`, the mortality at 1000 µg/mL in experiment [1] was found to be 33.3%; in experiment [2] it was 16.7%; in experiment [3], 10%.

Turning to `CCCCCC(=O)O[C@H]1c2cc(OC)c(OC)cc2[C@@H](c2cc(OC)c(OC)c(OC)c2)[C@H]2C(=O)OC[C@@H]21`, the mortality at 1000 µg/mL in experiment [1] came out at 36.7%; in experiment [2], 23.3%; in experiment [3] it was 6.7%.

On to `COc1cc2c(cc1OC)[C@@H](OC(=O)c1cccc([N+](=O)[O-])c1)[C@H]1COC(=O)[C@@H]1[C@@H]2c1cc(OC)c(OC)c(OC)c1`, for which the mortality at 1000 µg/mL was determined as 36.7% in experiment [1], 26.7% in experiment [2] and 10% in experiment [3].

As for `CCCCCCCC(=O)O[C@H]1c2cc(OC)c(OC)cc2[C@@H](c2cc(OC)c(OC)c(OC)c2)[C@H]2C(=O)OC[C@@H]21`, the mortality at 1000 µg/mL was found to be 53.3% in experiment [1], 30% in experiment [2] and 10% in experiment [3].

As for `CC(=O)O[C@@H]1C[C@H](O)[C@@]23CO[C@@H](O)[C@]1(C)[C@@H]2C[C@@H](O)[C@]1(C)[C@@H]3C(=O)[C@H](OC(C)=O)[C@@]2(C)[C@H](c3ccoc3)C[C@H]3O[C@]321` [TOOSENDANIN], the figures for the mortality at 1000 µg/mL in experiment [1], in experiment [2] and in experiment [3] were 50%, 20% and 10%, respectively.

Consider `COc1cc2c(cc1OC)[C@H](OC(=O)CCl)[C@H]1COC(=O)[C@@H]1[C@@H]2c1cc(OC)c(OC)c(OC)c1`, for which the results for the mortality at 1000 µg/mL in experiment [1], in experiment [2] and in experiment [3] were 26.7%, 13.3% and 0%, respectively.
